In ChEMBL document CHEMBL1124652, “Resolved 6,7,8,9-tetrahydro-N,N-dimethyl-3H-benz[e]indol-8-amine: central dopamine and serotonin receptor stimulating properties” (J Med Chem, 1989):
Active and inactive are the calls of the source. No cut-off for these calls is given here.

Columns and labels:
[1] = test system: Rattus norvegicus; assay: Effect on motor activity in rats at a dose of 2 uM/Kg; format: functional
[2] = test system: Rattus norvegicus; assay: Effect on Dopa accumulation upon subcutaneous administration in the limbic system of rat brain; format: functional; conditions: sc
[3] = test system: Rattus norvegicus; assay: Effect of compound on 5-Hydroxy tryptamine accumulation upon subcutaneous administration in the limbic system of rat brain; format: functional; conditions: sc
[4] = test system: Rattus norvegicus; assay: Effect of compound on 5-Hydroxy tryptamine accumulation upon subcutaneous administration in the hemisphere of rat brain; format: functional; conditions: sc
[5] = test system: Rattus norvegicus; assay: Effect of compound on 5-Hydroxy tryptamine accumulation upon subcutaneous administration in the corpus striatum of rat brain; format: functional; conditions: sc
[6] = molecular target: T1, D(1A) dopamine receptor (Rattus norvegicus, UniProt P18901); assay: In vitro binding activity against dopamine receptor D1 from homogenized rat brain, using [3H]SCH-23390 as the radioligand.
T1 sequence (P18901 whole entry): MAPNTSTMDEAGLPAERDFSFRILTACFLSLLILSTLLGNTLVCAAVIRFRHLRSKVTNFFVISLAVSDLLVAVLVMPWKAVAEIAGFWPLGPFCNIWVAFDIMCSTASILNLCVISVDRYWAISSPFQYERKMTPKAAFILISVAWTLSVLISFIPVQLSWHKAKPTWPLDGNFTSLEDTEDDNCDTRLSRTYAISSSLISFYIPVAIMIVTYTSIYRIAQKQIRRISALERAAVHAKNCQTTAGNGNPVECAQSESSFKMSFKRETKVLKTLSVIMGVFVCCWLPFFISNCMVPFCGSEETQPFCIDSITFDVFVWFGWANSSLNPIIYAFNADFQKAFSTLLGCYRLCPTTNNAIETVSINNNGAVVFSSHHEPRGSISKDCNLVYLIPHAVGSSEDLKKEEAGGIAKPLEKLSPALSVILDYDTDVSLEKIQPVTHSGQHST
How it was run: (§1)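 Rat striatal membranes prepared in 50 mM potassium phosphate pH 7.4 and centrifuged at 25000g. Incubated with 0.2 nM [3H]SCH 23390 (1 mg original tissue) for 60 min at 30 °C, then separated by rapid filtration. Specific binding defined with 1 μM cis-(Z)-flupentixol.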

[7] = test system: Rattus norvegicus; assay: Effect on Dopa accumulation upon subcutaneous administration in the corpus striatum of rat brain; format: functional; conditions: sc
[8] = test system: Rattus norvegicus; assay: Effect on Dopa accumulation upon subcutaneous administration in the hemispheres of rat brain (partial response); format: functional; conditions: sc
[9] = test system: Rattus norvegicus; assay: Effect on motor activity in rats at a dose of 12.5 uM/Kg; format: functional
[10] = test system: Rattus norvegicus; assay: Effect on Dopa accumulation upon subcutaneous administration in the hemispheres of rat brain; format: functional; conditions: sc
[11] = test system: Rattus norvegicus; assay: Effect of compound on 5-Hydroxy transaminase accumulation upon subcutaneous administration in the limbic system of rat brain; format: functional; conditions: sc
How it was run: (§2)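 Male Sprague-Dawley rats (200-300 g) were dosed subcutaneously at 5 mL/kg with neutral-pH solutions. Dose-response curves used four to six dose levels (n = 4) per substance and per brain area, up to 50 μmol/kg. 5-HTP was measured in dissected brain regions by HPLC with electrochemical detection, and ED50 values were derived from the curves.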

[12] = test system: Rattus norvegicus; assay: Effect of compound on 5-Hydroxy transaminase accumulation upon subcutaneous administration in the hemisphere of rat brain; format: functional; conditions: sc; how it was run: as §2
[13] = test system: Rattus norvegicus; assay: Effect of compound on 5-Hydroxy transaminase accumulation upon subcutaneous administration in the corpus striatum of rat brain; format: functional; conditions: sc
How it was run: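 Male Sprague-Dawley rats (200-300 g) received the compound subcutaneously at 5 mL/kg in neutral-pH solution, at four to six dose levels up to 50 μmol/kg (n = 4 per dose). 5-HTP in the corpus striatum was measured by HPLC with electrochemical detection. A separate dose-response curve per substance and brain area gave ED50 values.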

[14] = test system: Rattus norvegicus; assay: Effect on Dopa accumulation upon subcutaneous administration in the hemispheres of rat brain; I - inactive at highest dose (50 umol/kg); format: functional, organism-based
[15] = test system: Rattus norvegicus; assay: Effect on Dopa accumulation upon subcutaneous administration in the limbic system of rat brain; I - inactive at highest dose (50 umol/kg); format: functional, organism-based
[16] = species: Rattus norvegicus; assay: […]; format: functional, organism-based; conditions: Striatum
[17] = test system: Rattus norvegicus; assay: Effect on motor activity in rats at a dose of 4 uM/Kg; format: functional
[18] = test system: Rattus norvegicus; assay: Effect of compound on 5-Hydroxy tryptamine accumulation upon subcutaneous administration in the hemisphere of rat brain (partial response); format: functional; conditions: sc
[19] = test system: Rattus norvegicus; assay: Effect of compound on 5-Hydroxy transaminase accumulation upon subcutaneous administration in the limbic system of rat brain; I - inactive at highest dose (50 umol/kg); format: functional, organism-based
[20] = test system: Rattus norvegicus; assay: Effect of compound on 5-Hydroxy transaminase accumulation upon subcutaneous administration in the hemisphere of rat brain; I - inactive at highest dose (50 umol/kg); format: functional, organism-based
[21] = test system: Rattus norvegicus; assay: Effect of compound on 5-Hydroxy transaminase accumulation upon subcutaneous administration in the corpus striatum of rat brain; I - inactive at highest dose (50 umol/kg); format: functional, organism-based
[22] = molecular target: T1, D(1A) dopamine receptor; assay: In vitro binding activity against Dopamine receptor D1 from homogenized rat brain, using [3H]SCH-23390 as the radioligand; how it was run: as §1
[23] = molecular target: T2, 5-hydroxytryptamine receptor 1A (Rattus norvegicus, UniProt P19327); assay: In vitro binding activity against 5-hydroxytryptamine 1A receptor from homogenized rat brain, using [3H]-8-OH-DPAT as the radioligand
T2 sequence (P19327 whole entry): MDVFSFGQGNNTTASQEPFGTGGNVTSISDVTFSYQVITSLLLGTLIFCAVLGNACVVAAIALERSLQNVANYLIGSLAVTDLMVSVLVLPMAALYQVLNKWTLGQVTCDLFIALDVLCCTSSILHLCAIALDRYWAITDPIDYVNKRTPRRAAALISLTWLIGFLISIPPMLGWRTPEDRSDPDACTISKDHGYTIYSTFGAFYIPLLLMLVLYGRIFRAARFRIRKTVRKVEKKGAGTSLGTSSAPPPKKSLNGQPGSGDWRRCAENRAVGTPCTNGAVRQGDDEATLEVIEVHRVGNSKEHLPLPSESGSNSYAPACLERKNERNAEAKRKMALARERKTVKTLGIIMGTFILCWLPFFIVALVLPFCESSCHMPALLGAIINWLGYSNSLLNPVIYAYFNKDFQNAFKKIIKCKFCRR
How it was run: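 Whole rat brain minus brainstem and cerebellum, homogenized in 50 mM Tris pH 8.0 with 120 mM NaCl, 4 mM CaCl2 and 4 mM MgCl2. Membranes preincubated 10 min at 37 °C, then resuspended with 10 μM pargyline. Incubated in triplicate with 1 nM [3H]-8-OH-DPAT (0.1% ascorbic acid) for 15 min at 37 °C, then filtered. Nonspecific binding defined with 10 μM 5-HT. IC50 from semilog linear regression.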

[24] = molecular target: T3, D(2) dopamine receptor (Rattus norvegicus, UniProt P61169); assay: In vitro binding activity against dopamine receptor D2 from homogenized rat brain, using [3H]spiperone as the radioligand
T3 sequence (P61169 whole entry): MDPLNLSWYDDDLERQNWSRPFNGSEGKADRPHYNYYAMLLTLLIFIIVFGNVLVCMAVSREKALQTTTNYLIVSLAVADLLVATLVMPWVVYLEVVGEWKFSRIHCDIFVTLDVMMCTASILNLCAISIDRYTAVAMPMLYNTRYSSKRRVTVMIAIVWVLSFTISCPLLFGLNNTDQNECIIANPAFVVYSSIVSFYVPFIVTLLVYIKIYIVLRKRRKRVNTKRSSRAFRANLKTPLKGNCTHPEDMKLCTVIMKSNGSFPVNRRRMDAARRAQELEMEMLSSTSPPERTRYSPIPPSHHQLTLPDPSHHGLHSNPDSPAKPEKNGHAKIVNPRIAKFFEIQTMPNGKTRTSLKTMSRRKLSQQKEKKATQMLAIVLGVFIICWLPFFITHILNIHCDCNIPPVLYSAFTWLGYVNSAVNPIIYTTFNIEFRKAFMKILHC
How it was run: (§3)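 Rat striatal membranes in 50 mM potassium phosphate buffer (pH 7.4 at 25 °C), pellets homogenized in 1300 volumes. Incubated with 0.5 nM [3H]spiperone (3 mg original tissue) for 10 min at 37 °C, then terminated by rapid vacuum filtration and counted by liquid scintillation. Nonspecific binding defined with 10 μM 6,7-ADTN; specific binding 70-80% of total.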

[25] = molecular target: T1, D(1A) dopamine receptor; assay: In vitro binding activity against dopamine D1 receptor from homogenized rat brain, using [3H]SCH-23390 as the radioligand; how it was run: as §1
[26] = molecular target: T3, D(2) dopamine receptor; assay: In vitro binding activity against Dopamine receptor D2 from homogenized rat brain, using [3H]spiperone as the radioligand; how it was run: as §3

With `CN(C)[C@@H]1CCc2ccc3[nH]ccc3c2C1` as the molecule, how does the Motor activity [1] read?
The Motor activity was 130 accumulated counts 30min-1.

What about the ED50 [2] of the same molecule?
The ED50 was 0.3 µmol/kg.

And the ED50 [3]?
The ED50 was 0.4 µmol/kg.

And the ED50 [4]?
Its ED50 is 0.4 µmol/kg.

And the ED50 [5]?
The ED50 was 0.1 µmol/kg.

And the IC50 [6]?
Its IC50 is 20.4 µM.

What about the ED50 [7] of the same molecule?
Its ED50 is 0.4 µmol/kg.

And the ED50 [8]?
Its ED50 is 2 µmol/kg.

`CN(C)[C@H]1CCc2ccc3[nH]ccc3c2C1` was tested. Which ED50 [2] did it give?
The ED50 was 4.2 µmol/kg.

And the Motor activity [9]?
The Motor activity was 22 accumulated counts 30min-1.

And the ED50 [3]?
The ED50 was 3.7 µmol/kg.

And the ED50 [4]?
Its ED50 is 3.7 µmol/kg.

What about the ED50 [5] of the same molecule?
Its ED50 is 3.7 µmol/kg.

What about the IC50 [6] of the same molecule?
The IC50 was 29.2 µM.

And the ED50 [7]?
Its ED50 is 8 µmol/kg.

What about the ED50 [10] of the same molecule?
Its ED50 is 10 µmol/kg.

Which results are given for `CCCN(CCC)[C@@H]1CCc2cccc(O)c2C1`?
ED50 [11]: 0.036 µmol/kg; ED50 [12]: 0.05 µmol/kg; ED50 [13]: 0.047 µmol/kg; ED50 [14]: inactive; ED50 [15]: inactive; ED50 [16]: inactive

`CCCN(CCC)[C@H]1CCc2cccc(O)c2C1` was tested. Which ED50 [11] did it give?
The ED50 was 0.061 µmol/kg.

What about the ED50 [12] of the same molecule?
The ED50 was 0.077 µmol/kg.

And the ED50 [13]?
Its ED50 is 0.065 µmol/kg.

And the ED50 [14]?
Its ED50 is “inactive”.

What about the ED50 [15] of the same molecule?
The ED50 was “inactive”.

What about the ED50 [16] of the same molecule?
Its ED50 is “inactive”.

How did the ED50 [2] turn out when `CN(C)C1CCc2ccc3[nH]ccc3c2C1` (racemic) was run?
Its ED50 is 0.3 µmol/kg.

What about the Motor activity [17] of the same molecule?
The Motor activity was 90 accumulated counts 30min-1.

And the ED50 [3]?
Its ED50 is 0.3 µmol/kg.

And the ED50 [5]?
Its ED50 is 0.2 µmol/kg.

What about the IC50 [6] of the same molecule?
Its IC50 is 19.7 µM.

What about the ED50 [7] of the same molecule?
Its ED50 is 0.4 µmol/kg.

What about the ED50 [8] of the same molecule?
Its ED50 is 4 µmol/kg.

What about the ED50 [18] of the same molecule?
Its ED50 is 0.4 µmol/kg.

With `CCCN(CCC)[C@@H]1CCc2ccc(O)cc2C1` as the molecule, how does the ED50 [2] read?
The ED50 was 0.0095 µmol/kg.

What about the ED50 [19] of the same molecule?
Its ED50 is “inactive”.

What about the ED50 [14] of the same molecule?
The ED50 was “inactive”.

And the ED50 [7]?
Its ED50 is 0.011 µmol/kg.

And the ED50 [20]?
The ED50 was “inactive”.

What about the ED50 [21] of the same molecule?
The ED50 was “inactive”.

How did the IC50 [22] turn out when `CCN(CC)C(=O)N[C@H]1C[C@@H]2c3cccc4[nH]cc(c34)C[C@H]2N(C)C1` [TERGURIDE] was run?
The IC50 was 0.069 µM.

And the IC50 [23]?
The IC50 was 0.025 µM.

And the IC50 [24]?
The IC50 was 0.004 µM.

Which results are given for `CCCN(CCC)C1CCc2cccc(O)c2C1` (racemic) [8-OH-DPAT]?
IC50 [25]: > 100 µM; IC50 [26]: 5.76 µM
